Assay results taken from PubChem BioAssay AID652279 (Broad Institute, 2013).

Test system: T. cruzi CAI/72 in J774 macrophages, trypomastigote emergence, microscopy
Test: intracellular T. cruzi relapse after drug removal – imaging, CAI/72 strain, J774 macrophages, dry powder, mechanism study, late-stage follow-up (AID 652279)
Details: hits give high values
How it was run: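 Material: Irradiated (9000 rad) J774 macrophages infected with T. cruzi CAI/72 / Buffer or medium: RPMI-1640, 5% FCS / Doses: compound replenished every 3 days, starting 24 h post-infection / Timing: 1 or 3 weeks dosing, then 31 or 17 days washout / Signal: daily light-microscopy check for trypomastigote emergence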

| SMILES | slope of emergence day vs concentration |
| --- | --- |
| CC(C)N1C[C@@H](CN(C)Cc2ccc(Cl)cc2)Oc2c(C(=O)Nc3ccncc3)cccc2C1=O | 4.59 |
| CC(C)N1C[C@@H](CN(C)Cc2ccc(Oc3ccccc3)cc2)Oc2c(NC(=O)c3ccncc3)cccc2C1=O | 5.84 |
| CC(C)N1C[C@@H](CN(C)CCc2ccc(Cl)cc2)Oc2c(NC(=O)c3ccncc3)cccc2C1=O | 6.07 |
| CC(C)N1C[C@H](CN(C)Cc2ccc(Cl)cc2)Oc2c(NC(=O)c3ccncc3)cccc2C1=O | 2.02 |
| CC(C)N1C[C@@H](CN(C)Cc2ccc(Cl)c(Cl)c2)Oc2c(NC(=O)c3ccncc3)cccc2C1=O | 6.07 |
| CN(C)C(=O)c1cccc(-c2ccc([C@H]3[C@H](CO)N4CCCCN(C(=O)C5CCC5)C[C@@H]34)cc2)c1 | 1.4 |
| CC(C)N1C[C@@H](CN(C)CCc2ccc(Cl)c(Cl)c2)Oc2c(NC(=O)c3ccncc3)cccc2C1=O | 6.4 |
| CC(C)N1C[C@@H](CN(C)Cc2ccc(Cl)cc2)Oc2c(NC(=O)c3ccncc3)cccc2C1=O | 2.21 |
| CC(C)N1C[C@@H](CN(C)Cc2ccc(Cl)cc2)Oc2c(NC(=O)c3ccncc3)cc(F)cc2C1=O | 2.15 |
| CN(C)CC#Cc1cccc(-c2nc(C(=O)N[C@@H]3CCN(Cc4ccccc4)C3)cc3c2[C@@H](CCO)N(S(=O)C(C)(C)C)C3)c1 (stereo partly specified) | 2.02 |
| CN(C)CC#Cc1cccc(-c2nc(C(=O)NCc3ccc4c(c3)OCO4)cc3c2[C@@H](CCO)N(S(=O)C(C)(C)C)C3)c1 (stereo partly specified) | 4.35 |
